# Test system: U2OS
# Test: Multiplex assay against U2OS
# Format: toxicity, cell-based
# Settings: human
# Method in brief: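 On a CQ1 microscope at 37°C and 5% CO2, live cells were imaged after compound addition. They had been stained at seeding with Hoechst33342, BioTracker Green Microtubule Cytoskeleton Dye, MitoTracker Red and Annexin V Alexa Fluor 680. CellPathfinder machine-learning gating assigned cells to Hoechst high-intensity objects or normal cells, normal cells to healthy, pyknosed or fragmented nuclei, and pyknosed cells to mitotic or apoptotic. Tubulin, mitochondrial-mass and membrane-permeability phenotypes are per cents of healthy-nucleus cells.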
# [1] = 12 h, 1 µM, compound concentration 1 uM, replicate 1
# [2] = 12 h, 1 µM, compound concentration 1 uM, replicate 2
# [3] = 12 h, 10 µM, compound concentration 10 uM, replicate 1
# [4] = 12 h, 10 µM, compound concentration 10 uM, replicate 2
# [5] = 24 h, 1 µM, compound concentration 1 uM, replicate 1
# [6] = 24 h, 1 µM, compound concentration 1 uM, replicate 2
# [7] = 24 h, 10 µM, compound concentration 10 uM, replicate 1
# [8] = 24 h, 10 µM, compound concentration 10 uM, replicate 2
# [9] = 48 h, 1 µM, compound concentration 1 uM, replicate 1
# [10] = 48 h, 1 µM, compound concentration 1 uM, replicate 2
# [11] = 48 h, 10 µM, compound concentration 10 uM, replicate 1
# [12] = 48 h, 10 µM, compound concentration 10 uM, replicate 2
compound,measurement,setting,value
O=C(Nc1cc(-c2ccccc2)nn1-c1ccccc1F)c1ccc([N+](=O)[O-])cc1,Population Apoptotic (%),[1],86%
same,Population Fragmented Nuclei (%),[1],25%
same,Population Healthy Nuclei (%),[1],66%
same,Population Hoechst High Intensity Objects (%),[1],4%
same,Population Membrane Permeable-Phenotype (%),[1],10%
same,Population Mitochondria Different-Phenotype (%),[1],4%
same,Population Mitotic Cells (%),[1],13%
same,Population Normal (%),[1],95%
same,Population Pyknosed Nuclei (%),[1],8%
same,Population Tubulin-Different-Phenotype (%),[1],4%
same,Total Cell Count,[1],293
same,Population Apoptotic (%),[2],91%
same,Population Fragmented Nuclei (%),[2],14%
same,Population Healthy Nuclei (%),[2],78%
same,Population Hoechst High Intensity Objects (%),[2],1%
same,Population Membrane Permeable-Phenotype (%),[2],9%
same,Population Mitotic Cells (%),[2],8%
same,Population Normal (%),[2],98%
same,Population Pyknosed Nuclei (%),[2],6%
same,Population Tubulin-Different-Phenotype (%),[2],9%
same,Total Cell Count,[2],182
same,Population Apoptotic (%),[3],66%
same,Population Fragmented Nuclei (%),[3],30%
same,Population Healthy Nuclei (%),[3],60%
same,Population Hoechst High Intensity Objects (%),[3],3%
same,Population Membrane Permeable-Phenotype (%),[3],11%
same,Population Mitochondria Different-Phenotype (%),[3],5%
same,Population Mitotic Cells (%),[3],33%
same,Population Normal (%),[3],96%
same,Population Pyknosed Nuclei (%),[3],9%
same,Population Tubulin-Different-Phenotype (%),[3],7%
same,Total Cell Count,[3],293
same,Population Apoptotic (%),[4],94%
same,Population Fragmented Nuclei (%),[4],12%
same,Population Healthy Nuclei (%),[4],73%
same,Population Hoechst High Intensity Objects (%),[4],0%
same,Population Mitochondria Different-Phenotype (%),[4],8%
same,Population Mitotic Cells (%),[4],5%
same,Population Normal (%),[4],100%
same,Population Pyknosed Nuclei (%),[4],13%
same,Population Tubulin-Different-Phenotype (%),[4],6%
same,Total Cell Count,[4],134
same,Population Apoptotic (%),[5],91%
same,Population Fragmented Nuclei (%),[5],24%
same,Population Healthy Nuclei (%),[5],68%
same,Population Hoechst High Intensity Objects (%),[5],3%
same,Population Membrane Permeable-Phenotype (%),[5],6%
same,Population Mitochondria Different-Phenotype (%),[5],4%
same,Population Mitotic Cells (%),[5],8%
same,Population Normal (%),[5],96%
same,Population Pyknosed Nuclei (%),[5],7%
same,Population Tubulin-Different-Phenotype (%),[5],5%
same,Total Cell Count,[5],342
same,Population Apoptotic (%),[6],100%
same,Population Fragmented Nuclei (%),[6],15%
same,Population Healthy Nuclei (%),[6],76%
same,Population Hoechst High Intensity Objects (%),[6],1%
same,Population Membrane Permeable-Phenotype (%),[6],9%
same,Population Mitochondria Different-Phenotype (%),[6],5%
same,Population Mitotic Cells (%),[6],0%
same,Population Normal (%),[6],98%
same,Population Pyknosed Nuclei (%),[6],8%
same,Population Tubulin-Different-Phenotype (%),[6],6%
same,Total Cell Count,[6],226
same,Population Apoptotic (%),[7],91%
same,Population Fragmented Nuclei (%),[7],25%
same,Population Healthy Nuclei (%),[7],64%
same,Population Hoechst High Intensity Objects (%),[7],1%
same,Population Membrane Permeable-Phenotype (%),[7],7%
same,Population Mitochondria Different-Phenotype (%),[7],3%
same,Population Mitotic Cells (%),[7],8%
same,Population Normal (%),[7],98%
same,Population Pyknosed Nuclei (%),[7],9%
same,Population Tubulin-Different-Phenotype (%),[7],5%
same,Total Cell Count,[7],353
same,Population Apoptotic (%),[8],100%
same,Population Fragmented Nuclei (%),[8],14%
same,Population Healthy Nuclei (%),[8],76%
same,Population Hoechst High Intensity Objects (%),[8],0%
same,Population Membrane Permeable-Phenotype (%),[8],11%
same,Population Mitochondria Different-Phenotype (%),[8],8%
same,Population Mitotic Cells (%),[8],0%
same,Population Normal (%),[8],99%
same,Population Tubulin-Different-Phenotype (%),[8],8%
same,Total Cell Count,[8],164
same,Population Apoptotic (%),[9],89%
same,Population Fragmented Nuclei (%),[9],17%
same,Population Healthy Nuclei (%),[9],73%
same,Population Hoechst High Intensity Objects (%),[9],2%
same,Population Membrane Permeable-Phenotype (%),[9],9%
same,Population Mitochondria Different-Phenotype (%),[9],5%
same,Population Mitotic Cells (%),[9],10%
same,Population Normal (%),[9],97%
same,Population Pyknosed Nuclei (%),[9],8%
same,Population Tubulin-Different-Phenotype (%),[9],5%
same,Total Cell Count,[9],475
same,Population Apoptotic (%),[10],90%
same,Population Fragmented Nuclei (%),[10],12%
same,Population Healthy Nuclei (%),[10],79%
same,Population Hoechst High Intensity Objects (%),[10],1%
same,Population Membrane Permeable-Phenotype (%),[10],6%
same,Population Mitochondria Different-Phenotype (%),[10],4%
same,Population Normal (%),[10],98%
same,Total Cell Count,[10],371
same,Population Apoptotic (%),[11],81%
same,Population Fragmented Nuclei (%),[11],20%
same,Population Healthy Nuclei (%),[11],67%
same,Population Hoechst High Intensity Objects (%),[11],2%
same,Population Membrane Permeable-Phenotype (%),[11],8%
same,Population Mitochondria Different-Phenotype (%),[11],4%
same,Population Mitotic Cells (%),[11],18%
same,Population Normal (%),[11],97%
same,Population Pyknosed Nuclei (%),[11],12%
same,Population Tubulin-Different-Phenotype (%),[11],6%
same,Total Cell Count,[11],445
same,Population Apoptotic (%),[12],89%
same,Population Fragmented Nuclei (%),[12],10%
same,Population Healthy Nuclei (%),[12],76%
same,Population Membrane Permeable-Phenotype (%),[12],11%
same,Population Mitochondria Different-Phenotype (%),[12],8%
same,Population Mitotic Cells (%),[12],10%
same,Population Pyknosed Nuclei (%),[12],13%
same,Population Tubulin-Different-Phenotype (%),[12],8%
same,Total Cell Count,[12],226
